Results from ChEMBL document CHEMBL1136044, “Antitrypanosomal activities and cytotoxicity of 5-nitro-2-furancarbohydrazides” (Bioorg Med Chem Lett, 2002).
pEC50, pIC50: −log10 of the molar value.

How the values were obtained:
Leishmania infantum = test: Evaluated in vitro for antitrypanosomal activity against Leishmania infantum; assay type: functional; details: read-out: ED50 (the source's name)
Outline: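 Primary mouse peritoneal macrophages, 30,000 per well on culture slides. After 24 h, L. infantum amastigotes from the spleen of an infected donor animal were added at a 10/1 infection ratio with two-fold drug dilutions. Incubation was 7 days at 37 °C in 5% CO2. Wright-stained slides were scored microscopically for % reduction of parasite load or infected macrophages, and ED50 was extrapolated.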

MRC5 = test: Tested for cytotoxicity towards human MRC-5 cells; assay type: functional
Outline: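 MRC-5 cells were seeded at 5000 per well and washed after 24 h. Two-fold drug dilutions (32 down to 1.6) were added in RPMI + 5% FCS, with final DMSO below 0.5%. After 7 days at 37 °C in 5% CO2, MTT absorbance at 540 nm was read as % reduction versus untreated controls to give CC50.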

[1] = Tested for cytotoxicity towards mouse peritoneal macrophages (MPM); assay type: functional
Outline: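 Peritoneal macrophages were harvested 48 h after potato-starch stimulation and seeded at 30,000 per well. After 24 h they were washed and given two-fold drug dilutions (32 down to 1.6) in RPMI + 5% FCS, with final DMSO below 0.5%. Cultures ran 7 days at 37 °C in 5% CO2 alongside untreated controls.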

Trypanosoma brucei = test: Evaluated in vitro for antitrypanosomal activity against Trypanosoma brucei; assay type: functional; details: read-out: ED50 (the source's name)
Outline: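 T. brucei bloodstream forms were grown in HMI-9 medium. 10,000 haemoflagellates per well were exposed to different drug concentrations for 4 days; ED50 was reported.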

Trypanosoma cruzi = test: Evaluated in vitro for antitrypanosomal activity against Trypanosoma cruzi; assay type: functional; details: read-out: ED50 (the source's name)
Outline: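 Mouse peritoneal macrophages were seeded at 30,000 per well. After 24 h, about 100,000 T. cruzi trypomastigotes were added per well with 2-fold drug dilutions, then held 4 days at 37 °C in 5% CO2. After methanol fixation and Giemsa staining, % reduction of total parasite load (free trypomastigotes plus intracellular amastigotes) versus untreated cultures was scored microscopically; ED50 was extrapolated.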

Trypanothione reductase = Trypanothione reductase (Trypanosoma cruzi, UniProt P28593); test: Compound was tested for inhibition of trypanothione reductase from Trypanosoma cruzi
Sequence of Trypanothione reductase (P28593 whole entry): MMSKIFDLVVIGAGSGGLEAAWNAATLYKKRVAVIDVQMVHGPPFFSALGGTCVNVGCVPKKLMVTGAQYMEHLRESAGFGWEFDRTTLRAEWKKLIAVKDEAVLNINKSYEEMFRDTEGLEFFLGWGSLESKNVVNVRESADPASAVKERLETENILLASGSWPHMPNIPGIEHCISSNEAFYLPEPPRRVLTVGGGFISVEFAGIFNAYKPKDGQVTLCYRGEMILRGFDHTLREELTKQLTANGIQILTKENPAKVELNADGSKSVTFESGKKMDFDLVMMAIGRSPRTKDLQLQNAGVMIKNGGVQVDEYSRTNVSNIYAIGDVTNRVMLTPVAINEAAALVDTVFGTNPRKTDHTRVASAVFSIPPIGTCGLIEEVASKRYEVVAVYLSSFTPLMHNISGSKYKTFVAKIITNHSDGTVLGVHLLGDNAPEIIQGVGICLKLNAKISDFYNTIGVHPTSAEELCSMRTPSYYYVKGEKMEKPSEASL
Outline: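 T. cruzi trypanothione reductase assay, with trypanothione disulfide as substrate and 0.02 U TR per assay; IC50 determined over increasing compound concentrations.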

Row | SMILES | pEC50 (Trypanosoma brucei) | pEC50 (Trypanosoma cruzi) | pIC50 (Trypanothione reductase) | pEC50 (Leishmania infantum) | CC50 (MRC5) [µM] | CC50 [1] [µM]
1 | O=C(NNC(=O)c1ccc([N+](=O)[O-])o1)c1ccc2ccccc2c1 | 6.89 | 5.40 | – | 5.10 | 2 | 32
2 | O=C(NNC(=O)c1ccc([N+](=O)[O-])o1)c1ccc([N+](=O)[O-])o1 | 5.52 | 5.52 | < 4.30 | 5.10 | 4 | 32
3 | O=C(NNS(=O)(=O)c1ccccc1)c1ccc([N+](=O)[O-])o1 | 5.70 | 4.80 | – | < 4.49 | 4 | 32
4 | O=C(Cc1ccc2ccccc2c1)NNC(=O)c1ccc([N+](=O)[O-])o1 | 6.23 | 6.40 | < 4.60 | 5.10 | 4 | 32
5 | O=C(NNS(=O)(=O)c1cccc2ccccc12)c1ccc([N+](=O)[O-])o1 | 6.00 | 6.10 | – | 5.10 | 0.75 | 32
6 | COC(=O)c1ccc([N+](=O)[O-])o1 | < 4.49 | < 4.49 | – | < 4.49 | > 32 | 32
7 | CC(C)(C)OC(=O)N[C@@H](C(=O)NNC(=O)c1ccc([N+](=O)[O-])o1)c1ccccc1 | 6.60 | 5.40 | – | 5.10 | 6 | 32
8 | O=C(NNS(=O)(=O)c1ccc2ccccc2c1)c1ccc([N+](=O)[O-])o1 | 4.55 | < 4.49 | – | < 4.49 | 18 | 32
9 | CC(C)(C)OC(=O)Nc1ccc2cc(C(=O)NNC(=O)c3ccc([N+](=O)[O-])o3)ccc2c1 | 6.30 | 6.00 | – | 5.10 | 2 | 32
10 | N[C@@H](C(=O)NNC(=O)c1ccc([N+](=O)[O-])o1)c1ccccc1 | 5.70 | 5.70 | – | < 4.49 | 14 | 32
11 | Nc1ccc2cc(C(=O)NNC(=O)c3ccc([N+](=O)[O-])o3)ccc2c1 | 6.19 | 5.40 | – | 5.10 | 0.77 | 32
12 | Nc1nc(N)nc(Nc2ccc([As]3SCC(CO)S3)cc2)n1 (centres undefined) [MELARSOPROL] | 6.70 | – | – | – | – | –

Second part, led by results:

Row | pEC50 (Trypanosoma brucei) | pEC50 (Trypanosoma cruzi) | pIC50 (Trypanothione reductase) | SMILES | pEC50 (Leishmania infantum) | CC50 (MRC5) [µM] | CC50 [1] [µM]
13 | 5.70 | 6.00 | < 4.30 | CC(C)(C)OC(=O)NNC(=O)c1ccc([N+](=O)[O-])o1 | < 4.49 | 12 | 32
14 | 5.30 | 6.30 | < 4.30 | NNC(=O)c1ccc([N+](=O)[O-])o1 | < 4.49 | 9 | 32
15 | 6.40 | 5.52 | – | O=C(NNC(=O)c1cccc2ccccc12)c1ccc([N+](=O)[O-])o1 | 5.10 | 1 | 32
16 | 6.52 | 6.00 | – | O=C(Cc1ccccc1)NNC(=O)c1ccc([N+](=O)[O-])o1 | 5.10 | 2 | 32
17 | 4.49 | 4.80 | – | O=C(NNC(=O)c1ccc([N+](=O)[O-])o1)c1ccccc1 | < 4.49 | 17 | 32
18 | 5.30 | < 4.49 | – | O=C(O)c1ccc([N+](=O)[O-])o1 [5-NITRO-2-FUROIC ACID] | < 4.49 | > 32 | 32
19 | – | 5.50 | – | O=C(Cn1ccnc1[N+](=O)[O-])NCc1ccccc1 [BENZNIDAZOLE] | – | > 50 | –
20 | – | 6.40 | – | CC1CS(=O)(=O)CCN1/N=C/c1ccc([N+](=O)[O-])o1 (centres undefined) [NIFURTIMOX] | – | > 50 | –
